According to ChEMBL document CHEMBL1123066, “N alpha-(diphenoxyphosphoryl)-L-alanyl-L-proline, N alpha-[bis (4-nitrophenoxy)phosphoryl]-L-alanyl-L-proline, and N alpha-[ (2-phenylethyl)phenoxyphosphoryl]-L-alanyl-L-proline: releasers of potent inhibitors of angiotensin converting enzyme at physiological pH and temperature” (J Med Chem, 1985):

Assays:
[1] = target: T1, Angiotensin-converting enzyme (Oryctolagus cuniculus, UniProt P12822); assay: Inhibition of Angiotensin I converting enzyme from rabbit lungs at pH 7.5
T1 sequence (P12822 whole entry): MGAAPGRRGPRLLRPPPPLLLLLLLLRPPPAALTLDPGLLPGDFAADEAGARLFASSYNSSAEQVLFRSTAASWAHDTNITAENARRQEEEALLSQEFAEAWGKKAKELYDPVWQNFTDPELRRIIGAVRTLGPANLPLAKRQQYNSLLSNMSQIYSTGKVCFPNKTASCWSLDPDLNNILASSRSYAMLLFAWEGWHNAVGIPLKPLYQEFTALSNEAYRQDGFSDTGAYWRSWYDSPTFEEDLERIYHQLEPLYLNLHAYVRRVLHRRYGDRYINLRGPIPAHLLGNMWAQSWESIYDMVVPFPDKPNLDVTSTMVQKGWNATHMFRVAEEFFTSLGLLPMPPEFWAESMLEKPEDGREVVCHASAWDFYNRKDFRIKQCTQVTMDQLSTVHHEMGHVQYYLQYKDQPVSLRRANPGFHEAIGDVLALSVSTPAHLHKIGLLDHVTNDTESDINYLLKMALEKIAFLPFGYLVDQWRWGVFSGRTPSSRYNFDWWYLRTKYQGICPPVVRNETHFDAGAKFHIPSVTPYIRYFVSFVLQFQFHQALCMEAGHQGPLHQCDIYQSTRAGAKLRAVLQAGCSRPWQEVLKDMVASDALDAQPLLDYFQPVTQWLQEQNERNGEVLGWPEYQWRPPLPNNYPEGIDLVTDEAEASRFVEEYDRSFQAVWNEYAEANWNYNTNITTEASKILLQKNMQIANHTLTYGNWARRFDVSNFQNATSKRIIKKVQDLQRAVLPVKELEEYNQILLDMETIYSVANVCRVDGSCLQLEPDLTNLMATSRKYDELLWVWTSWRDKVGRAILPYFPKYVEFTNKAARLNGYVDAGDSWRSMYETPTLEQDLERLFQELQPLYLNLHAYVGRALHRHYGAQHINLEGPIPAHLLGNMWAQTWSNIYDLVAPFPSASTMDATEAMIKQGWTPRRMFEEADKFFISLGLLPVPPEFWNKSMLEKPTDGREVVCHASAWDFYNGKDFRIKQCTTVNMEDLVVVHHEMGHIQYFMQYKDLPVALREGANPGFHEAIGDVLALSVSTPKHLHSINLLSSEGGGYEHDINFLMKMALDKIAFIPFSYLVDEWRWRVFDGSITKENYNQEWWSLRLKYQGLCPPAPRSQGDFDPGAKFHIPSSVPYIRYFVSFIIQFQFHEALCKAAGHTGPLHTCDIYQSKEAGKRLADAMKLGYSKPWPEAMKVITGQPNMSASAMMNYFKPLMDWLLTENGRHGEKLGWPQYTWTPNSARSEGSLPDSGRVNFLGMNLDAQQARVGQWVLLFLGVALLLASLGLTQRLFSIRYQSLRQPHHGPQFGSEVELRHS

[2] = target: T1, Angiotensin-converting enzyme; assay: Inhibitory constant was evaluated against Angiotensin I converting enzyme from rabbit lungs at pH 8 in TRIS phosphate/borate buffer
[3] = target: T1, Angiotensin-converting enzyme; assay: Inhibitory constant was evaluated against Angiotensin I converting enzyme from rabbit lungs at pH 8
[4] = Rate constant was evaluated for the loss of 1 mol of phenol at the pH 7.5 in the presence of phosphate buffer; format: ADME
Outline: (§1)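 Ester hydrolysis at pH 7.5 and 37 °C in 100 mM Tris or phosphate buffer with 300 mM NaCl, no enzyme. Phenol release (about 1 mM ester) followed at 275 nm, Δε 1375 M⁻¹cm⁻¹. 4-Nitrophenol release (about 10 μM ester) followed at 400 nm, Δε 12500 M⁻¹cm⁻¹. Starting concentrations checked by full hydrolysis in 6 N HCl at 110 °C. First-order rate constants and half-times derived.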

[5] = The half-life period was evaluated for the loss of 1 mol of phenol at the pH 7.5 in the presence of phosphate buffer; format: ADME; outline: as §1
[6] = Inhibitory potency was evaluated against angiotensin converting enzyme at the pH 7.5 in the presence of Tris phosphate buffer, 300 mM in NaCl; format: ADME
[7] = Rate constant was evaluated for the loss of 2 mol of phenol at the pH 7.5 in the presence of Tris buffer; format: ADME; outline: as §1
[8] = The half-life period was evaluated for the loss of 2 mol of phenol at the pH 7.5 in the presence of Tris buffer; format: ADME; outline: as §1
[9] = The half-life period was evaluated for the loss of 1 mol of phenol at the pH 7.5 in the presence of Tris buffer; format: ADME; outline: as §1
[10] = The half-life period was evaluated for the loss of 2 mol of phenol at the pH 7.5 in the presence of phosphate buffer; format: ADME; outline: as §1
[11] = Rate constant was evaluated for the loss of 2 mol of phenol at the pH 7.5 in the presence of phosphate buffer; format: ADME; outline: as §1
[12] = Rate constant was evaluated for the loss of 1 mol of phenol at the pH 7.5 in the presence of Tris buffer; format: ADME; outline: as §1
[13] = Inhibitory potency was evaluated against angiotensin converting enzyme at the pH 7.5; format: ADME
[14] = target: T1, Angiotensin-converting enzyme; assay: Inhibitory activity against Angiotensin I converting enzyme was evaluated
[15] = Half life against hydrolysis at P-N bond; format: ADME
Outline: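 P–N cleavage measured in pH 7.5 phosphate buffer at 37 °C. Free Ala-Pro primary amine determined by fluorescamine assay over the hydrolysis time course. Observed rate constant and half-time derived.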

[16] = target: T1, Angiotensin-converting enzyme; assay: Inhibitory constant was evaluated against Angiotensin I converting enzyme from rabbit lungs
[17] = target: T1, Angiotensin-converting enzyme; assay: Binding affinity against Angiotensin I converting enzyme

Structure (SMILES) | Ki [1] [µM] | Rate constant [4] [h⁻¹] | half-life [5] [h] | half-life [9] [h] | Rate constant [12] [h⁻¹] | further results
C[C@H](NP(=O)(O)Oc1ccccc1)C(=O)N1CCC[C@H]1C(=O)O | 0.008 |  |  |  |  | IC50 [2]: 50000 µM; IC50 [3]: 0.9 µM
C[C@H](NP(=O)(Oc1ccc([N+](=O)[O-])cc1)Oc1ccc([N+](=O)[O-])cc1)C(=O)N1CCC[C@H]1C(=O)O | 0.8 | 0.34 | 2 | 3.4 | 0.2 | half-life [6]: 4 h; Rate constant [7]: 0.025 h⁻¹; half-life [8]: 29 h; half-life [10]: 22 h; Rate constant [11]: 0.031 h⁻¹
C[C@H](NP(=O)(Oc1ccccc1)Oc1ccccc1)C(=O)N1CCC[C@H]1C(=O)O | 42 | 0.0012 | 576 | 528 | 0.0013 | half-life [13]: 384 h
C[C@H](NP(=O)(O)OCc1ccccc1)C(=O)N1CCC[C@H]1C(=O)O | 0.0012 |  |  |  |  | 
C[C@H](NP(=O)(O)CCc1ccccc1)C(=O)N1CCC[C@H]1C(=O)O | 0.0005 |  |  |  |  | IC50 [14]: 0.007 µM
C[C@H](NP(=O)([O-])[O-])C(=O)N1CCC[C@H]1C(=O)[O-].[K+].[K+].[K+] | 0.0014 |  |  |  |  | half-life [15]: 2.2 h; IC50 [16]: 0.7 µM
C[C@H](NP(=O)(O)Oc1ccc([N+](=O)[O-])cc1)C(=O)N1CCC[C@H]1C(=O)O | 0.018 |  |  |  |  | Ki [17]: 0.018 µM
C[C@H](NP(=O)(CCc1ccccc1)Oc1ccccc1)C(=O)N1CCC[C@H]1C(=O)O (stereo partly drawn) | 55 | 0.001 | 744 | 504 | 0.0014 | half-life [6]: 912 h
